Laboratory results from ChEMBL document CHEMBL3232750, “Synthesis, structure-activity relationships, and in vitro antibacterial and antifungal activity evaluations of novel pyrazole carboxylic and dicarboxylic acid derivatives” (2014).
Values after ≈ are worked out from the molar mass of the structure shown. Active and inactive are the calls of the source. The calls are words filed in the database; no cut-off is given here.

Key:
Nakaseomyces glabratus = test: Antifungal activity against Candida glabrata at 25 degC after 48 hrs by agar well diffusion assay; assay type: functional
Method in brief: (§1)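 Yeast suspensions of 10^7 CFU/mL were swabbed onto Sabouraud Dextrose Agar and dried about 40 min at 35 °C. Compounds were dissolved in DMSO (2.5 mg/ml initial) and diluted two-fold in DMSO, then loaded into 6 mm wells. Plates: 2 h pre-incubation at 25 °C, then 48 h at 25 °C. MIC read as the lowest concentration inhibiting growth around the well, in duplicate. The C. albicans clinical isolate came from a hospitalized patient at Eskisehir Osmangazi University hospital; the standard strain came from a culture collection.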

Pseudomonas aeruginosa = test: Antibacterial activity against Pseudomonas aeruginosa at 37 degC after 24 hrs by agar well diffusion assay; assay type: functional, organism-based
Method in brief: (§2)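 Compounds dissolved in DMSO at 2.5 mg/ml initial concentration, then serially diluted two-fold in DMSO. Nutrient Agar plates were swabbed with 10^8 CFU/mL bacteria and dried about 40 min at 35 °C. Solution was placed in 6 mm wells, then 2 h pre-incubation at 25 °C and 24 h at 37 °C. MIC is the lowest concentration giving a growth-inhibition zone around the well. Duplicate.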

Staphylococcus aureus [1] = test: Antibacterial activity against methicillin-resistant Staphylococcus aureus at 37 degC after 24 hrs by agar well diffusion assay; assay type: functional
Method in brief: (§3)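 Bacteria kept on Nutrient Agar slants at 4 °C and subcultured before use. Suspensions of 10^8 CFU/mL were swabbed onto Nutrient Agar and the plates dried 40 min at 35 °C. Compounds were dissolved in DMSO starting at 2.5 mg/ml, serially diluted two-fold, and loaded into 6 mm wells. Plates were pre-incubated 2 h at 25 °C, then 24 h at 37 °C. Inhibition zones were read and the MIC taken as the lowest inhibiting concentration. Duplicates were run.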

Candida parapsilosis = test: Antifungal activity against Candida parapsilosis at 25 degC after 48 hrs by agar well diffusion assay; assay type: functional; conditions: for MIC: Lodderomyces parapsilosis; method in brief: as §1
Escherichia coli = test: Antibacterial activity against Escherichia coli at 37 degC after 24 hrs by agar well diffusion assay; assay type: functional, organism-based; method in brief: as §2
Staphylococcus aureus [2] = test: Antibacterial activity against Staphylococcus aureus at 37 degC after 24 hrs by agar well diffusion assay; assay type: functional; method in brief: as §2
Candida albicans [3] = test: Antifungal activity against Candida albicans at 25 degC after 48 hrs by agar well diffusion assay; assay type: functional; method in brief: as §1
Enterococcus = test: Antibacterial activity against vancomycin-resistant Enterococcus species at 37 degC after 24 hrs by agar well diffusion assay; assay type: functional, organism-based; method in brief: as §3
Candida albicans [4] = test: Antifungal activity against Candida albicans ESOGU at 25 degC after 48 hrs by agar well diffusion assay; assay type: functional; method in brief: as §1
Candida tropicalis = test: Antifungal activity against Candida tropicalis at 25 degC after 48 hrs by agar well diffusion assay; assay type: functional; method in brief: as §1

SMILES | Activity (Nakaseomyces glabratus) | Activity (Pseudomonas aeruginosa) | Activity (Staphylococcus aureus [1]) | Activity (Candida parapsilosis) | Activity (Escherichia coli) | Activity (Staphylococcus aureus [2]) | MIC (Candida albicans [3]) | Activity (Enterococcus) | Activity (Candida albicans [4]) | Activity (Candida tropicalis) | MIC (Candida albicans [4]) | MIC (Nakaseomyces glabratus) | MIC (Staphylococcus aureus [1]) | MIC (Staphylococcus aureus [2]) | MIC (Candida parapsilosis) | MIC (Candida tropicalis) | Activity (Candida albicans [3])
O=C(Nc1cccc(C(F)(F)F)c1)c1nn(-c2cccc([N+](=O)[O-])c2)c(-c2ccccc2)c1C(=O)Nc1cccc(C(F)(F)F)c1 | inactive | inactive | inactive | inactive | inactive | inactive | 50 µg/mL (≈ 78.2 µM) | inactive | inactive | inactive |  |  |  |  |  |  | 
O=C(Nc1ccc(C(F)(F)F)cc1)c1nn(-c2cccc([N+](=O)[O-])c2)c(-c2ccccc2)c1C(=O)Nc1ccc(C(F)(F)F)cc1 | inactive | inactive | inactive | inactive | inactive | inactive | 50 µg/mL (≈ 78.2 µM) | inactive | inactive | inactive |  |  |  |  |  |  | 
Cc1ccc(NC(=O)c2nn(-c3cccc([N+](=O)[O-])c3)c(-c3ccccc3)c2C(=O)Nc2ccc(C)cc2)cc1 | inactive | inactive | inactive | inactive | inactive | inactive | 25 µg/mL (≈ 47 µM) | inactive | inactive | inactive |  |  |  |  |  |  | 
CCOC(=O)c1c(C(=O)Nc2ccc(F)cc2)nn(-c2cccc([N+](=O)[O-])c2)c1-c1ccccc1 | inactive | inactive | inactive | inactive | inactive | inactive | 50 µg/mL (≈ 105 µM) | inactive |  | inactive | 50 µg/mL (≈ 105 µM) |  |  |  |  |  | 
CCOC(=O)c1c(C(=O)Nc2ccccc2C(F)(F)F)nn(-c2cccc([N+](=O)[O-])c2)c1-c1ccccc1 | inactive | inactive | inactive | inactive | inactive | inactive | 50 µg/mL (≈ 95.3 µM) | inactive |  | inactive | 50 µg/mL (≈ 95.3 µM) |  |  |  |  |  | 
CCOC(=O)c1c(C(=O)Nc2ccccc2F)nn(-c2cccc([N+](=O)[O-])c2)c1-c1ccccc1 |  | inactive | inactive | inactive | inactive | inactive | 25 µg/mL (≈ 52.7 µM) | inactive |  | inactive | 50 µg/mL (≈ 105 µM) | 50 µg/mL (≈ 105 µM) |  |  |  |  | 
CCNC(=S)NC(=O)c1nn(-c2cccc([N+](=O)[O-])c2)c(-c2ccccc2)c1C(=O)NC(=S)NCC | inactive | inactive | inactive | inactive | inactive | inactive | 25 µg/mL (≈ 47.6 µM) | inactive |  | inactive | 25 µg/mL (≈ 47.6 µM) |  |  |  |  |  | 
CNC(=O)NC(=O)c1nn(-c2cccc([N+](=O)[O-])c2)c(-c2ccccc2)c1C(=O)NC(=O)NC | inactive | inactive |  | inactive | inactive |  | 25 µg/mL (≈ 53.7 µM) | inactive |  | inactive | 25 µg/mL (≈ 53.7 µM) |  | 50 µg/mL (≈ 107 µM) | 50 µg/mL (≈ 107 µM) |  |  | 
O=c1[nH][nH]c(=O)c2c(-c3ccccc3)n(-c3cccc([N+](=O)[O-])c3)nc12 | inactive | inactive | inactive | inactive | inactive | inactive | 50 µg/mL (≈ 143 µM) | inactive | inactive | inactive |  |  |  |  |  |  | 
CCNC(=O)NC(=O)c1nn(-c2cccc([N+](=O)[O-])c2)c(-c2ccccc2)c1C(=O)NC(=O)NCC | inactive | inactive | inactive | inactive | inactive | inactive | 25 µg/mL (≈ 50.7 µM) | inactive |  | inactive | 25 µg/mL (≈ 50.7 µM) |  |  |  |  |  | 
O=C(Nc1ccc([N+](=O)[O-])cc1)c1nn(-c2cccc([N+](=O)[O-])c2)c(-c2ccccc2)c1C(=O)Nc1ccc([N+](=O)[O-])cc1 | inactive | inactive | inactive |  | inactive | inactive | 25 µg/mL (≈ 42.1 µM) | inactive |  |  | 25 µg/mL (≈ 42.1 µM) |  |  |  | 25 µg/mL (≈ 42.1 µM) | 50 µg/mL (≈ 84.2 µM) | 
O=C(O)c1cnn(-c2cccc([N+](=O)[O-])c2)c1-c1ccccc1 | inactive | inactive |  | inactive | inactive |  | 25 µg/mL (≈ 80.8 µM) | inactive | inactive | inactive |  |  | 25 µg/mL (≈ 80.8 µM) | 50 µg/mL (≈ 162 µM) |  |  | 
Cc1cccc(NC(=O)c2nn(-c3cccc([N+](=O)[O-])c3)c(-c3ccccc3)c2C(=O)Nc2cccc(C)c2)c1 | inactive | inactive | inactive | inactive | inactive | inactive |  | inactive | inactive | inactive |  |  |  |  |  |  | inactive
O=C(Nc1ccccc1F)c1nn(-c2cccc([N+](=O)[O-])c2)c(-c2ccccc2)c1C(=O)Nc1ccccc1F | inactive | inactive | inactive | inactive | inactive | inactive | 25 µg/mL (≈ 46.3 µM) | inactive | inactive | inactive |  |  |  |  |  |  | 
CCOC(=O)c1c(C(=O)Nc2cccc(C(F)(F)F)c2)nn(-c2cccc([N+](=O)[O-])c2)c1-c1ccccc1 | inactive | inactive | inactive | inactive | inactive | inactive | 25 µg/mL (≈ 47.7 µM) | inactive |  |  | 50 µg/mL (≈ 95.3 µM) |  |  |  |  | 50 µg/mL (≈ 95.3 µM) | 
O=C(Nc1ccccc1C(F)(F)F)c1nn(-c2cccc([N+](=O)[O-])c2)c(-c2ccccc2)c1C(=O)Nc1ccccc1C(F)(F)F | inactive | inactive | inactive | inactive | inactive | inactive | 25 µg/mL (≈ 39.1 µM) | inactive |  | inactive | 50 µg/mL (≈ 78.2 µM) |  |  |  |  |  | 
O=C(Nc1cccc([N+](=O)[O-])c1)c1nn(-c2cccc([N+](=O)[O-])c2)c(-c2ccccc2)c1C(=O)Nc1cccc([N+](=O)[O-])c1 | inactive | inactive | inactive |  | inactive | inactive | 25 µg/mL (≈ 42.1 µM) | inactive |  | inactive | 25 µg/mL (≈ 42.1 µM) |  |  |  | 50 µg/mL (≈ 84.2 µM) |  | 
